This note sets out measurements from ChEMBL document CHEMBL2406962, “Adenosine Dioxolane Nucleoside Phosphoramidates as Antiviral Agents for Human Immunodeficiency and Hepatitis B Viruses” (ACS Med Chem Lett, 2013).

Usually CC50 stands for the concentration at which the toxic effect on the cells reaches its halfway point. What is called EC50 is the concentration at which the effect is half-maximal. A word on the LD50: it is the dose expected to kill half of the subjects tested.

Data set [1] concerns PBMC. In words: Drug metabolism in human PBMC assessed as 6-cyclopropylamino purine dioxolane triphosphate level measured per 10^6 cells at 50 uM after 4 hrs by LC-MS/MS analysis. The class given is ADME, cell-based.
The next data set deals with Huh-7. Nature of the data set: Cytotoxicity against human HuH7 cells after 2 to 4 days by MTT assay. It is filed as cell-based. For orientation: Formazan colour is commonly taken as a measure of viable cells.
For another data set, the system named is HepG2. Nature of the data set: Cytotoxicity against human HepG2 cells after 2 to 4 days by neutral red dye uptake assay. It is filed as cell-based.
The subject of data set [2] is PBMC. Nature of the data set: Drug metabolism in human PBMC assessed as dioxolane-A triphosphate level measured per 10^6 cells at 50 uM after 4 hrs by LC-MS/MS analysis. The class given is ADME, cell-based. Further details: unit: pmol/10^6 cells.
For the next data set, the system named is Vero. Nature of the data set: Cytotoxicity against African green monkey Vero cells after 2 to 4 days by MTT assay. Conditions: chlorocebus sabaeus. It is filed as cell-based. The gist of the method: (§1)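 Cytotoxicity in human PBM cells, Vero (African green monkey kidney epithelial) cells and CEM (human T-cell-derived line) cells, with compounds tested up to 100 μM.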

For a further data set, the system named is CCRF-CEM. In words: Cytotoxicity against human CEM cells after 2 to 4 days by MTT assay. It is filed as cell-based. In outline: as §1
For data set [3], the system named is Human immunodeficiency virus 1. In words: Antiviral activity against Human immunodeficiency virus 1 LAI infected in PHA-stimulated human PBMC. The class given is functional, organism-based.
The subject of a further data set is Hepatitis B virus. Nature of the data set: Antiviral activity against Hepatitis B virus infected in human HepAD38 cells after 5 days. The class given is functional, organism-based. Particulars: HePAD38, 120 h.
Data set [4] has as its system PBMC. Nature of the data set: Cytotoxicity against human PBMC after 2 to 4 days by MTT assay. The class given is cell-based. In outline: as §1
A further data set can be described thus: in vivo. Conditions: mouse.

In the case of `CCOC(=O)[C@H](C)NP(=O)(OC[C@@H]1OC[C@H](n2cnc3c(NC4CC4)ncnc32)O1)Oc1ccccc1` (stereo partly drawn), the Drug metabolism in the data set with PBMC [1] stood at 0.13 pmol; in the data set with PBMC [2], 0.11 pmol. In addition, the CC50 in the data set with Huh-7, in the data set on HepG2, with Vero, in the data set with CCRF-CEM and in the data set with PBMC [4] was more than 100 µM in each case. Further, the EC50 in data set [3] is 86 nM; in the data set on Hepatitis B virus it was 0.8 µM.

On to `OC[C@@H]1OC[C@H](n2cnc3c(NC4CC4)ncnc32)O1`, for which the CC50 in the data set with Huh-7, in the data set on HepG2, in the data set with Vero, in the data set on CCRF-CEM and in the data set with PBMC [4] was more than 100 µM each time. In addition, the EC50 is 92000 nM in data set [3] and more than 10 µM in the data set on Hepatitis B virus.

As for `Nc1ncnc2c1ncn2[C@H]1CO[C@@H](CO)O1`, the Drug metabolism in the data set with PBMC [2] was 0.18 pmol.

Compound `Oc1ccccc1` [PHENOL] came in with an LD50 in “in vivo” of 270 mg/kg.

As for `CCOC(=O)CCc1ccccc1OP(=O)(N[C@@H](C)C(=O)OCC)OC[C@@H]1OC[C@H](n2cnc3c(NC4CC4)ncnc32)O1` (stereo partly drawn), the Drug metabolism with PBMC [1] was 0.19 pmol; in the data set with PBMC [2], 0.14 pmol. Further, the CC50 with Huh-7 was 65 µM; in the data set with HepG2, more than 100 µM; in the data set with Vero, more than 100 µM; with CCRF-CEM it was more than 100 µM; with PBMC [4], more than 100 µM. In addition, the EC50 in data set [3] was 770 nM; in the data set with Hepatitis B virus, more than 10 µM.

Regarding `CCOC(=O)[C@H](C)NP(=O)(OC[C@@H]1OC[C@H](n2cnc3c(OC)ncnc32)O1)Oc1ccccc1` (stereo partly drawn), the CC50 with Huh-7 is 80 µM; in the data set with HepG2, more than 100 µM; in the data set with Vero, more than 100 µM; in the data set with CCRF-CEM, more than 100 µM; with PBMC [4], more than 100 µM. The EC50 in [3] is 340 nM; with Hepatitis B virus, more than 10 µM.

For the compound `COc1ncnc2c1ncn2[C@H]1CO[C@@H](COP(=O)(N[C@@H](C)C(=O)OC(C)C)Oc2ccccc2CCC(=O)OC(C)C)O1` (stereo partly drawn), the CC50 in the data set on Huh-7 was 52 µM; in the data set with HepG2, more than 100 µM; in the data set with Vero, more than 100 µM; in the data set with CCRF-CEM it was more than 100 µM; in the data set with PBMC [4] it was more than 100 µM. Moreover, the EC50 in data set [3] is 7000 nM; in the data set on Hepatitis B virus it was more than 10 µM.

Turning to `Nc1nc(N)c2ncn([C@H]3CO[C@@H](CO)O3)c2n1` [AMDOXOVIR], the CC50 in the data set on Huh-7, in the data set with HepG2, in the data set on Vero, in the data set on CCRF-CEM and in the data set on PBMC [4] was more than 100 µM throughout. The EC50 is 400 nM in data set [3] and more than 9 µM with Hepatitis B virus.

Regarding `CCOC(=O)[C@H](C)NP(=O)(OC[C@@H]1OC[C@H](n2cnc3c(N)ncnc32)O1)Oc1ccccc1` (stereo partly drawn), the 50% cytotoxic concentration (CC50) in the data set on Huh-7 is 7.3 µM; in the data set on HepG2 it was more than 100 µM; with Vero it was 80 µM; in the data set with CCRF-CEM it was 18 µM; in the data set with PBMC [4], 2 µM. Besides, the Drug metabolism in the data set on PBMC [2] was 200 pmol. Further, the EC50 in [3] stood at 0.56 nM; with Hepatitis B virus, 0.03 µM.

Take `CC(C)OC(=O)CCc1ccccc1OP(=O)(N[C@@H](C)C(=O)OC(C)C)OC[C@@H]1OC[C@H](n2cnc3c(NC4CC4)ncnc32)O1` (stereo partly drawn): the CC50 in the data set with Huh-7 was 57 µM; with HepG2 it was more than 100 µM; in the data set with Vero, more than 100 µM; with CCRF-CEM, 84 µM; in the data set on PBMC [4], more than 100 µM. For the same compound, the EC50 is 11000 nM in data set [3] and more than 10 µM in the data set on Hepatitis B virus.

With `CCOC(=O)CCc1ccccc1OP(=O)(N[C@@H](C)C(=O)OCC)OC[C@@H]1OC[C@H](n2cnc3c(OC)ncnc32)O1` (stereo partly drawn), the CC50 is 80 µM in the data set on Huh-7; more than 100 µM in the data set with HepG2; 93 µM in the data set with Vero; more than 100 µM in the data set with CCRF-CEM; more than 100 µM in the data set on PBMC [4]. The EC50 in [3] was 420 nM; in the data set with Hepatitis B virus, more than 10 µM.

In the case of `CCOC(=O)CCc1ccccc1OP(=O)(N[C@@H](C)C(=O)OCC)OC[C@@H]1OC[C@H](n2cnc3c(N)ncnc32)O1` (stereo partly drawn), the CC50 with Huh-7 is 12 µM; with HepG2 it was more than 100 µM; in the data set on Vero it was 36 µM; in the data set on CCRF-CEM, 53 µM; in the data set on PBMC [4], 12 µM. Also, the Drug metabolism with PBMC [2] stood at 90 pmol. The figures for the EC50 (in data set [3]; in the data set on Hepatitis B virus) were 3.3 nM and 0.3 µM, respectively.
